Converted amounts (≈) assume the structure as drawn.
Key:
[1] = Inhibitory activity against phospholipase C isolated from human melanoma
Outline: (§1)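 PI-specific PLC partially purified from RPMI 7272 human melanoma xenografts in nude mice (Q-Sepharose then heparin-Sepharose, 0.35 M NaCl eluate), 20–30 μg protein. Enzyme preincubated with compound 5 min at 37 °C in 25 mM imidazole pH 7.2, 100 mM KCl, 1 mM CaCl2, 0.8 mg/mL deoxycholate. Reaction started with 1 mM phosphatidylinositol, run 15 min at 37 °C, stopped with EDTA.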

[2] = Inhibitory activity against phospholipase C isolated from human melanoma; IN-Inactive; outline: as §1
[3] = pKa value was determined; format: physicochemical

Row | Structure (SMILES) | IC50 [1] | IC50 [2] | pKa [3]
1 | CC(=O)Oc1cccc2cc([N+](=O)[O-])c(=O)oc12 | 36 µg/mL (≈ 144 µM) | – | –
2 | O=c1oc2cc(O)ccc2cc1[N+](=O)[O-] | – | Not Active | –
3 | O=c1oc2ccc(OCCCCCCCCO)cc2cc1[N+](=O)[O-] | 9.6 µg/mL (≈ 28.6 µM) | – | –
4 | O=[N+]([O-])C1=Cc2ccccc2OC1Nc1cccc([N+](=O)[O-])c1 (stereo unspecified) | 7.5 µg/mL (≈ 23.9 µM) | – | 2.47
5 | CCCCCCCCCCOc1ccc2oc(=O)c([N+](=O)[O-])cc2c1 | – | Not Active | –
6 | CCCCCCCOc1ccc2oc(=O)c([N+](=O)[O-])cc2c1 | – | Not Active | –
7 | CCCCCCOc1ccc2oc(=O)c([N+](=O)[O-])cc2c1 | – | Not Active | –
8 | O=[N+]([O-])C1=Cc2ccccc2OC1Nc1ccccc1 (stereo unspecified) | 11.7 µg/mL (≈ 43.6 µM) | – | 4.4
9 | COc1ccc(NC2Oc3ccccc3C=C2[N+](=O)[O-])cc1 (stereo unspecified) | 12.9 µg/mL (≈ 43.2 µM) | – | 5.31
10 | O=c1oc2c(O)cccc2cc1[N+](=O)[O-] | 24.8 µg/mL (≈ 120 µM) | – | –
11 | CCCCCCCC(=O)Oc1cccc2cc([N+](=O)[O-])c(=O)oc12 | 17 µg/mL (≈ 51 µM) | – | –
12 | CC(=O)Oc1ccc2oc(=O)c([N+](=O)[O-])cc2c1 | 16 µg/mL (≈ 64.2 µM) | – | –
13 | CCCCCCCCCCCCCCCC(=O)Oc1ccc2oc(=O)c([N+](=O)[O-])cc2c1 | 28.5 µg/mL (≈ 64 µM) | – | –
14 | O=c1oc2ccccc2cc1[N+](=O)[O-] | 16.1 µg/mL (≈ 84.2 µM) | – | –
15 | C=CCCCCCCCCC(=O)Oc1ccc2oc(=O)c([N+](=O)[O-])cc2c1 | 3.2 µg/mL (≈ 8.57 µM) | – | –
16 | O=[N+]([O-])C1=Cc2ccccc2OC1Nc1ccccc1[N+](=O)[O-] (stereo unspecified) | 6 µg/mL (≈ 19.2 µM) | – | -0.26

Row | Structure (SMILES) | IC50 [1] | IC50 [2] | pKa [3]
17 | CCCCCCCCCCCCCCCC(=O)Oc1ccc2cc([N+](=O)[O-])c(=O)oc2c1 | – | Not Active | –
18 | CC(C)Oc1ccc2oc(=O)c([N+](=O)[O-])cc2c1 | 23.5 µg/mL (≈ 94.3 µM) | – | –
19 | CCCCCCCCCCCCOc1ccc2oc(=O)c([N+](=O)[O-])cc2c1 | 68.6 µg/mL (≈ 183 µM) | – | –
20 | O=[N+]([O-])C1=Cc2ccccc2OC1Nc1ccc([N+](=O)[O-])cc1 (stereo unspecified) | 14.4 µg/mL (≈ 46 µM) | – | 1
21 | CCCCCCCC(=O)Oc1ccc2cc([N+](=O)[O-])c(=O)oc2c1 | – | Not Active | –
22 | O=[N+]([O-])C1=Cc2ccccc2OC1N1CCOCC1 (stereo unspecified) | 5 µg/mL (≈ 19.1 µM) | – | 8.33
23 | C=CCCCCCCCCOc1ccc2oc(=O)c([N+](=O)[O-])cc2c1 | 45.1 µg/mL (≈ 131 µM) | – | –
24 | COc1ccccc1NC1Oc2ccccc2C=C1[N+](=O)[O-] (stereo unspecified) | 4.5 µg/mL (≈ 15.1 µM) | – | 2.52
25 | CCCCCCCCCCCCCCCC(=O)Oc1cccc2cc([N+](=O)[O-])c(=O)oc12 | 47 µg/mL (≈ 105 µM) | – | –
26 | CC(=O)Oc1ccc2cc([N+](=O)[O-])c(=O)oc2c1 | – | Not Active | –
27 | CCCCCCCC(=O)Oc1ccc2oc(=O)c([N+](=O)[O-])cc2c1 | 4.3 µg/mL (≈ 12.9 µM) | – | –
28 | COc1ccc2oc(=O)c([N+](=O)[O-])cc2c1 | 31 µg/mL (≈ 140 µM) | – | –
29 | O=[N+]([O-])C1=Cc2ccccc2OC1n1cccn1 (stereo unspecified) | 21 µg/mL (≈ 86.3 µM) | – | 2.48
30 | O=c1oc2ccc(O)cc2cc1[N+](=O)[O-] | 10.9 µg/mL (≈ 52.6 µM) | – | –
31 | COc1cccc(NC2Oc3ccccc3C=C2[N+](=O)[O-])c1 (stereo unspecified) | 6.6 µg/mL (≈ 22.1 µM) | – | 4.2
32 | CCCCOc1ccc2oc(=O)c([N+](=O)[O-])cc2c1 | 33.9 µg/mL (≈ 129 µM) | – | –
